# Laboratory results: ChEMBL document CHEMBL4017517, “Small Molecule Inhibitors Simultaneously Targeting Cancer Metabolism and Epigenetics: Discovery of Novel Nicotinamide Phosphoribosyltransferase (NAMPT) and Histone Deacetylase (HDAC) Dual Inhibitors” (J Med Chem, 2017)
# Active and inactive are the calls of the source. No cut-off for these calls is given here.
# Columns and labels:
# [1] = biological target: Nicotinamide phosphoribosyltransferase (Homo sapiens, UniProt P43490); assay: Inhibition of human recombinant NAMPT using NAM as substrate preincubated for 5 mins followed by substrate addition measured after 15 mins by fluorescence assay
# [2] = biological target: Histone deacetylase 4 (Homo sapiens, UniProt P56524); assay: Inhibition of GST tagged human recombinant HDAC4 (H86 to 31G) expressed in Baculovirus infected Sf9 insect cells using Ac-Leu-Gly-Lys(Tfa)-AMC as substrate preincubated for 5 mins followed by substrate addition measured after 30 mins by fluorescence assay
# [3] = biological target: T1, Histone deacetylase 8 (Homo sapiens, UniProt Q9BY41); assay: Inhibition of GST tagged full length human recombinant HDAC8 (H90 to 30H) expressed in Baculovirus infected Sf9 insect cells using Ac-Leu-Gly-Lys(Tfa)-AMC as substrate preincubated for 5 mins followed by substrate addition measured after 30 mins by fluorescence assay
# T1 sequence (Q9BY41 whole entry): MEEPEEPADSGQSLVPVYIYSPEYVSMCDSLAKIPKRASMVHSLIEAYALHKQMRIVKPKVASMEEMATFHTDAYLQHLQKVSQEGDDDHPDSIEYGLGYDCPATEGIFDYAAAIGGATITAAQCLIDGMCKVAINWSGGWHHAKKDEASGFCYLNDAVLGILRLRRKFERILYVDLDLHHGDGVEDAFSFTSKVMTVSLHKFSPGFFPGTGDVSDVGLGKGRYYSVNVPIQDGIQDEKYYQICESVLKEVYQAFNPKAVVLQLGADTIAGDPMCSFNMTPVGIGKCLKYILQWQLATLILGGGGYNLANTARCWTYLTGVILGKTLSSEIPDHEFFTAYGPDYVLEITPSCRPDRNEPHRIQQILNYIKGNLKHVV
# [4] = test system: Rattus norvegicus; assay: Volume of distribution at steady state in Sprague-Dawley rat at 2 mg/kg, ip; assay type: ADME, organism-based; settings: in vivo
# Method in brief: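 Sprague-Dawley rats given a single ip dose of 2 mg/kg. Plasma concentration–time profile used to derive terminal half-life, Cmax, plasma clearance and Vss.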
# [5] = biological target: Histone deacetylase 2 (Homo sapiens, UniProt Q92769)
# [6] = biological target: T2, Histone deacetylase 1 (Homo sapiens, UniProt Q13547); assay: Inhibition of human recombinant HDAC1 (1 to 482 residues) expressed in Baculovirus using Ac-Leu-Gly-Lys(Ac)-AMC as substrate after 3 hrs by fluorescence assay
# [7] = test system: HCT-116; assay: Induction of apoptosis in human HCT116 cells assessed as late apoptotic cells at 5 uM after 72 hrs by Annexin V-FITC/propidium iodide staining-based flow cytometric analysis (reference value: 3.33%); assay type: functional
# Method in brief: (§1)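 HCT116 cells seeded at 5×10^5 cells/mL in six-well plates, treated at 5 μM for 72 h alongside vehicle. Cells trypsinized, washed twice in cold PBS, and resuspended in 1× binding buffer. Stained with annexin V-FITC 15 min at room temperature, then PI 15 min in dark, then flow cytometry.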
# [8] = test system: HCT-116; assay: Induction of apoptosis in human HCT116 cells assessed as late apoptotic cells at 5 uM after 72 hrs in presence of autophagy inhibitor wortmannin by Annexin V-FITC/propidium iodide staining-based flow cytometric analysis (reference value: 3.33%); assay type: functional
# [9] = test system: HCT-116; assay: Cell cycle arrest in human HCT116 cells assessed as accumulation at G2 phase at 5 uM after 48 hrs by propidium iodide staining based flow cytometry (reference value: 5%); assay type: functional
# [10] = test system: MDA-MB-231; assay: cells; assay type: functional, cell-based; settings: Homo sapiens, MDA-MB-231, 72 h
# [11] = test system: HCT-116; assay: Induction of apoptosis in human HCT116 cells assessed as early apoptotic cells at 5 uM after 72 hrs by Annexin V-FITC/propidium iodide staining-based flow cytometric analysis (reference value: 7.82%); assay type: functional; method in brief: as §1
# [12] = organism: Homo sapiens; assay: Inhibition of HDAC in human HCT116 cells assessed as increase in acetylated histone H3 level after 24 hrs by Western blot analysis; assay type: cell-based
# Method in brief: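 HCT116 cells treated at 1 and 5 μM for 24 h; DMSO-volume control. PBS-washed, RIPA-lysed on ice 30 min, centrifuged 12000 × g 15 min at 4 °C. 30 μg protein separated by SDS-PAGE, blotted to PVDF, blocked 5% BSA 2 h. Incubated with acetyl-histone H3 or H4 primary antibody overnight at 4 °C, then secondary antibody; infrared imaging.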
# [13] = biological target: T2, Histone deacetylase 1; assay: Inhibition of human recombinant HDAC1 (1 to 482 residues) expressed in Baculovirus using Ac-Leu-Gly-Lys(Ac)-AMC as substrate preincubated for 5 mins followed by substrate addition measured after 30 mins by fluorescence assay
# T2 sequence (Q13547 whole entry, the tested form may be a part): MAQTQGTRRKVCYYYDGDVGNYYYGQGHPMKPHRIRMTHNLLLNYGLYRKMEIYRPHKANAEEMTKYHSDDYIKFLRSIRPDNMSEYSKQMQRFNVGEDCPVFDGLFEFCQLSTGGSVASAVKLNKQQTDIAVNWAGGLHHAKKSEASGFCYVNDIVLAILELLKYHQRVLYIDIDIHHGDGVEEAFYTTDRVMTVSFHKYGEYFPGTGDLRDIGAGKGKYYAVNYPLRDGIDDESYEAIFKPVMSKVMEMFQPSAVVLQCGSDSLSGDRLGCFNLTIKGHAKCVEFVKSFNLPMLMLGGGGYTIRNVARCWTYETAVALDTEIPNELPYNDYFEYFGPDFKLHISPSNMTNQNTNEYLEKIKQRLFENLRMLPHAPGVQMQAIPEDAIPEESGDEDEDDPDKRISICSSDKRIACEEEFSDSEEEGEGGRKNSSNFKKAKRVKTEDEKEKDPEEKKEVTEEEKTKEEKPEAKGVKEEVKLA
# Histone deacetylase 2, sequence (Q92769 whole entry, the tested form may be a part): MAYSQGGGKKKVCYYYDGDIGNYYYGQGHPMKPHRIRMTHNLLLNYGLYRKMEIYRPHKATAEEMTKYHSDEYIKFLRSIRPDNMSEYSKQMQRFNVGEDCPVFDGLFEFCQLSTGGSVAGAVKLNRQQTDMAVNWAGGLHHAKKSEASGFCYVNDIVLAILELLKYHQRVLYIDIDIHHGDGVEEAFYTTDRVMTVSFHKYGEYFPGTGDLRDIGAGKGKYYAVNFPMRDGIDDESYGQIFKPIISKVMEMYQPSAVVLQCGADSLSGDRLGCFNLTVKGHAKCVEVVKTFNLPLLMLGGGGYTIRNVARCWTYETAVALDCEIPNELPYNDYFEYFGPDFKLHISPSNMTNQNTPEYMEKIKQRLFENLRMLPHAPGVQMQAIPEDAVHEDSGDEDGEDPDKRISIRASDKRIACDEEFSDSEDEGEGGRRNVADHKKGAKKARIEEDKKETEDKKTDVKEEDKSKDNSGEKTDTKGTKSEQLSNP
# Histone deacetylase 4, sequence (P56524 whole entry): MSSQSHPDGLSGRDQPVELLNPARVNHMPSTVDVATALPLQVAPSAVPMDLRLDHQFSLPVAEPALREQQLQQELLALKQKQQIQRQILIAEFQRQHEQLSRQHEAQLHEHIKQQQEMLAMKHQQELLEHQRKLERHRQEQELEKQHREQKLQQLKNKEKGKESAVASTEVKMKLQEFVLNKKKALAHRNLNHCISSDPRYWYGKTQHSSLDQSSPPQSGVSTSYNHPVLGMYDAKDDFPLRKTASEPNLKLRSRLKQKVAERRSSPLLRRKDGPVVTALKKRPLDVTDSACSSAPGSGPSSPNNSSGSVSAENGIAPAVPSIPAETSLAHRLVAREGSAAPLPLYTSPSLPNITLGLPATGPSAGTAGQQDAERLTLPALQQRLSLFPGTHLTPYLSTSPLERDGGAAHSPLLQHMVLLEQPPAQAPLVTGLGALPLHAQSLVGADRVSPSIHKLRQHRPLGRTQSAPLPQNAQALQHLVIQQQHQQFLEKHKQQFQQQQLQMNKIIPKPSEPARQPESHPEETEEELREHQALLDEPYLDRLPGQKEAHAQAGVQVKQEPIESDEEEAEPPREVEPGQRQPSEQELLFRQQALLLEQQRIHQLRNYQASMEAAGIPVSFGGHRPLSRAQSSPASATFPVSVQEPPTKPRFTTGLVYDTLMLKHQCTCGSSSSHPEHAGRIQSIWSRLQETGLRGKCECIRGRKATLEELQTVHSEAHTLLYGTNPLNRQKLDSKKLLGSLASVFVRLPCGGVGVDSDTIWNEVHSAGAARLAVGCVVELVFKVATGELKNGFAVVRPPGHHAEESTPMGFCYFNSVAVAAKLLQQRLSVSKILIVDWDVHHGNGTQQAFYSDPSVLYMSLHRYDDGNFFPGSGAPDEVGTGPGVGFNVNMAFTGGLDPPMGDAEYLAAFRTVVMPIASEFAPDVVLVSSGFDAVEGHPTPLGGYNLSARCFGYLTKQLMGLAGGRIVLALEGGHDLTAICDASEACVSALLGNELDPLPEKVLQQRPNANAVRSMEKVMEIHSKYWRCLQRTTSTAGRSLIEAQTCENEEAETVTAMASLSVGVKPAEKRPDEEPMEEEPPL
# Nicotinamide phosphoribosyltransferase, sequence (P43490 whole entry): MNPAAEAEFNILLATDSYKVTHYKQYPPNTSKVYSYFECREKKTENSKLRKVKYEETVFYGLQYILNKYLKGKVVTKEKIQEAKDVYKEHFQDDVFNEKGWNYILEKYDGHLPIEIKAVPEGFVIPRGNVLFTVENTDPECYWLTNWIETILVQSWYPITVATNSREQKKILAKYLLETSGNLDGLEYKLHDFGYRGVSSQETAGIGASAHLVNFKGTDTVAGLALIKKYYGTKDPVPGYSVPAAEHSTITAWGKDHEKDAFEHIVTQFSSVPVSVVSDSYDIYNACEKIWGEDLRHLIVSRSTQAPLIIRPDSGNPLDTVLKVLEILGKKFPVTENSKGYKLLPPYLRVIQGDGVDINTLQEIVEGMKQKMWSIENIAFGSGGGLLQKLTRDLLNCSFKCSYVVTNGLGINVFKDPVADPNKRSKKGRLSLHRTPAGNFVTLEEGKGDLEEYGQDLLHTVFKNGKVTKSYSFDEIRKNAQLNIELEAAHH
compound,measurement,setting,value
Nc1ccccc1NC(=O)c1ccc(Cn2cc(-c3ccc(C(=O)NCc4cccnc4)cc3)nn2)cc1,IC50,[1],31 nM
same,IC50,[2],> 100 µM
same,IC50,[3],> 100 µM
same,Vdss,[4],6229 mL/kg
same,IC50,[5],75 nM
same,IC50,[6],24 nM
same,Activity,[7],21.84%
same,Activity,[8],15.22%
same,Activity,[9],39%
same,IC50,[10],10 µM
same,Activity,[11],22.15%
same,inhibition,[12],Active
same,IC50,[13],55 nM
